Results reported in PubChem BioAssay.
Calls of active or inactive are those of the source.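 The calls were made as follows, unless noted: active = inhibition at or above 50% relative to wild type and mutant plate controls; inactive = inhibition below 50%.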

Experiments:
[1] = inhibitors of TNFa-induced NFkB p65 translocation, primary screen, imaging, HUVEC, MLSMR starter and 10KST1 sets (AID 438;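 active = inhibition above 20% together with a positive visual image hit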;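 also: compound added about 3h40 before a 20 min TNFalpha stimulation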;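 as to inhibition: signal is the nuclear over cytoplasmic p65 intensity ratio per well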); conditions: HUVEC TNFa-induced p65 nuclear translocation; cell count: measured here: nuclei count (cytotoxicity indicator), at 2.08 µM; inhibition: at 2 µM, stronger effect = higher value, 0% TNFa-plus-vehicle, 100% no-TNFa wells
[2] = inhibitors of E-selectin induction by TNFa, primary screen, imaging, HUVEC, immunofluorescence, MLSMR starter and 10KST1 sets (AID 487;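 active = visually confirmed hit in the image check and inhibition above 20%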;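 as to inhibition: signal is fraction of cell area covered by stained E-selectin grains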;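 as to nuclei count: 100% = median nuclei count of all wells on the same plate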); conditions: HUVEC TNFalpha-induced E-selectin immunofluorescence imaging, at 2 µM; inhibition: stronger effect = higher value; nuclei count: measured here: cell number, toxicity
[3] = DUSP6 inhibitors restoring Erk phosphorylation by chemical complementation, primary imaging in DUSP6-transfected HeLa (AID 609;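 active = compounds giving at least 50% inhibition in the cell-based MKP-3 phosphatase rescue imaging test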;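 as to inhibition: phospho-Erk level distribution per well compared with pooled transfected vehicle control wells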); conditions: HeLa MKP-3 transfected, phospho-Erk imaging KS statistic, at 10 µM, cells stimulated with TPA for 15 min
[4] = molecular target: Dual specificity protein phosphatase 6 (Homo sapiens) (UniProt Q16828); assay: as above; conditions: HeLa MKP-3 transfected, phospho-Erk imaging KS statistic; at 10 µM; stronger effect = higher value; cells stimulated with TPA for 15 min
[5] = molecular target: Voltage-gated potassium channel subunit beta-2 (Rattus norvegicus) (UniProt P62483); assay: KvBeta enzyme negative modulators, primary screen, biochemical, NADPH fluorescence (AID 622;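 active = fluorescence slope higher than the sample average by over 3 SD, cut at about -0.22 in these data, passing the limit was not always enough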;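 also: slope of raw intensity against log time taken from 70 to 1610 s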); conditions: recombinant KvBeta, 4-cyanobenzaldehyde reduction, at 10 µM, stronger effect = higher value
[6] = molecular target: Voltage-gated potassium channel subunit beta-2 (Rattus norvegicus) (UniProt P62483); assay: KvBeta positive modulators, primary screen, biochemical, NADPH fluorescence (AID 623;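 active = NADPH fluorescence slope more negative than the mean of all samples by about 3 SD, 99.7% confidence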;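 also: fluorescence intensity change per second fitted from 20 to 320 s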); conditions: Recombinant KvBeta, NADPH fluorescence decrease slope, 10 min; at 10 µM; stronger effect = lower value
[7] = molecular target: Alpha-2C adrenergic receptor (Homo sapiens) (UniProt P18825); assay: modulators of alpha2C/GIRK thallium flux, primary screen, cell-based, HEK293 alpha2C/GIRK1/2 (AID 624;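 active = fluorescence slope after compound addition differing from the mean of all screened samples at 99.7% confidence, in either direction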;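 also: slope of fluorescence ratio to pre-addition baseline per second over 15 to 24 s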); conditions: thallium flux BTC fluorescence, at 10 µM, actives lie on both sides
[8] = inhibitors of larval lipid processing in zebrafish, primary screen, whole organism, PED6 fluorescence, gall bladder and intestine (AID 686;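 active = a full or partial loss of lipid-probe fluorescence in the fish gall bladder, intestine or both, judged by eye; inactive = no fluorescence loss, or compound toxic to the fish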;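 also: larvae 5 to 7 days old with five fish per well; signal comes from phospholipase A2 cleavage of quenched PED6 carried via bile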); conditions: Zebrafish larvae PED6 lipid processing, fluorescence scoring; screened at 20 µM (by protocol)
Method in brief: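 Incubation: overnight exposure of larvae to compound plus PED6 / Test system: live zebrafish larvae aged 5-7 days, whole organism / Amount: 5 larvae per well / Read-out basis: visual per-well fluorescence inhibition score / Signal: visual fluorescence microscopy scoring of gall bladder, gut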

[9] = inhibitors of Chlamydomonas gravitaxis, primary screen, whole organism, Chlamydomonas reinhardtii, WT vs cilia-less mutant, absorbance, 96-well (AID 463189); conditions: OD600 absorbance, 2 days, at 10 µM, stronger effect = higher value;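 also: 0% = wild type cc124 cells in DMSO and 100% = ciliumless bld1 mutant cells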
[10] = measured here: cell density z-score
[11] = measured here: nuclear c-Myc green intensity z-score
[12] = measured here: nuclear pErk red intensity z-score, stronger effect = higher value

Chain of Dual specificity protein phosphatase 6 (Homo sapiens) (Q16828 whole entry, looked up): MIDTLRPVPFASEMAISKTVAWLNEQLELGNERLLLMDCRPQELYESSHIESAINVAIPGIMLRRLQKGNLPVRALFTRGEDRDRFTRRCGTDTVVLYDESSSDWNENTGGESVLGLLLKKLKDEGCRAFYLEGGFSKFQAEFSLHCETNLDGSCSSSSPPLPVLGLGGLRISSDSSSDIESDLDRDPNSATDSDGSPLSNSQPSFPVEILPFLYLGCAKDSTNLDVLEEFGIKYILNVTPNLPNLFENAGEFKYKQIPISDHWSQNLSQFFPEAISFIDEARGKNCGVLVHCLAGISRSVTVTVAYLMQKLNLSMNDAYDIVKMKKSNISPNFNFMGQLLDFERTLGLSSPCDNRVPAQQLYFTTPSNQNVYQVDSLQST
Chain of Voltage-gated potassium channel subunit beta-2 (Rattus norvegicus) (P62483 whole entry, looked up): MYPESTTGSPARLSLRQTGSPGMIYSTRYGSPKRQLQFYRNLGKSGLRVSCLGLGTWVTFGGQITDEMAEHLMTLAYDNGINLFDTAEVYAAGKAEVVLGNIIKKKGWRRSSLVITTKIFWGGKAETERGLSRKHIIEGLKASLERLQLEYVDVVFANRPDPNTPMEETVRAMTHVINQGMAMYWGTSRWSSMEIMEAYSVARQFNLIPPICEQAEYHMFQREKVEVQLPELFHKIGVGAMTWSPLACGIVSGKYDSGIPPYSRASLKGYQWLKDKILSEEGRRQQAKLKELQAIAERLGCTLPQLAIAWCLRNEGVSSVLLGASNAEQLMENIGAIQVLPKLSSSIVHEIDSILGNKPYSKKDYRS
Chain of Alpha-2C adrenergic receptor (Homo sapiens) (P18825 whole entry, looked up): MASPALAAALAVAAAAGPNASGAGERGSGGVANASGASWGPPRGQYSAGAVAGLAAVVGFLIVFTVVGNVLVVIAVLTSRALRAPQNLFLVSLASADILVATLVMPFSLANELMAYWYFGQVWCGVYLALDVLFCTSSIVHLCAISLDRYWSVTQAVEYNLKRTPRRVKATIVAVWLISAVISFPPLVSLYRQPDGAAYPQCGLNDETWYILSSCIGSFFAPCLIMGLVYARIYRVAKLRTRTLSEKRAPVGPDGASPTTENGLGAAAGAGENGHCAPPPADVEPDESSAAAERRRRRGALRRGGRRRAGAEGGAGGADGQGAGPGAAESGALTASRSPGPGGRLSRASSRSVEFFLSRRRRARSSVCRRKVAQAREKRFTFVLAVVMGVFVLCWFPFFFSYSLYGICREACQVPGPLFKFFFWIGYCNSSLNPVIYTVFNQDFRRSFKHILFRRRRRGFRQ

Compound | cell count [1] | inhibition [1] | inhibition [2] | nuclei count [2] [%] | z-score [3, 10] | z-score [3, 11] | z-score [3, 12] | inhibition [4] | fluorescence slope [5] | NADPH fluorescence slope [6] | slope [7] | outcome [8] | inhibition [9]
COc1ccc(/C=N/n2cncn2)cc1COc1ccc(NC(C)=O)cc1 | 307 | -11.9% (inactive) | -81.9% (inactive) | 99.2 | 1.57 | 0.491 | -0.528 | 24.3% (inactive) | -0.402 (inactive) | 3.3e-05 (inactive) | 0.00513 (inactive) | inactive | -6.96% (inactive)
CN1CCc2c(sc3c2C(=O)NC(c2ccco2)N3)C1 (configuration not stated) | 554 | -12% (inactive) | -9.3% (inactive) | 170 | -0.0126 | -0.484 | 0.477 | 4.72% (inactive) | -0.43 (inactive) | -3.1e-06 (inactive) | 0.00594 (inactive) | inactive | 7.66% (inactive)
O=S(CCc1ccncc1)Cc1ccccc1 (configuration not stated) | 337 | -23.4% (inactive) | -114% (inactive) | 140 | -0.83 | 1.38 | 2.01 | -14% (inactive) | -0.427 (inactive) | -0.000147 (inactive) | 0.00701 (inactive) | inactive | -11.4% (inactive)
Cc1ccc2[nH]c3c(c2c1)CN(C(=O)CN1CCN(c2ccccn2)CC1)CC3 | 563 | -9% (inactive) | -69.3% (inactive) | 144 | -1.22 | -0.583 | -0.448 | 4.72% (inactive) | -0.453 (inactive) | -0.000143 (inactive) | 0.00579 (inactive) | inactive | 10.4% (inactive)
O=c1c2c3c(sc2n2cnnc2n1Cc1ccccc1)CN(Cc1ccccc1)CC3 | 620 | -1.6% (inactive) | 66.2% (inactive) | 104 | 0.015 | 0.568 | 0.295 | 6.04% (inactive) | -0.427 (inactive) | -1.4e-05 (inactive) | 0.0049 (inactive) | inactive | 22.4% (inactive)
CC(C)(C)NC(=O)CSc1nsc(SCC(=O)NC(C)(C)C)c1C#N | 601 | -26% (inactive) | 18.9% (inactive) | 178 | -0.466 | -1.37 | 0.955 | -4.27% (inactive) | -0.412 (inactive) | -6.5e-05 (inactive) | 0.00541 (inactive) | inactive | 12.4% (inactive)
CCC1(C)Cc2ccccc2-c2nc(NCCO)n(-c3ccccc3)c(=O)c21 (configuration not stated) | 467 | 0.9% (inactive) | -104% (inactive) | 137 | -0.977 | 0.92 | 0.687 | -14% (inactive) | -0.0137 (active) | 6.5e-06 (inactive) | 0.00569 (inactive) | inactive | -9.34% (inactive)
C=CCOC(=O)C(C#N)c1nc2ccccc2nc1N1CCN(c2ccccc2OCC)CC1 (configuration not stated) | 543 | -30.2% (inactive) | -94.9% (inactive) | 165 | -0.552 | -0.297 | 0.325 | -11.5% (inactive) | -0.494 (inactive) | -3.6e-05 (inactive) | 0.00373 (inactive) | inactive | -7.78% (inactive)
CC(=O)N1CC=C2C(C#N)=C(N)C(C#N)(C#N)[C@H](c3ccoc3)[C@H]2C1 | 364 | -12.2% (inactive) | -63% (inactive) | 90.4 | 0.865 | 0.398 | -2.11 | -4.7% (inactive) | -0.371 (inactive) | 7.7e-06 (inactive) | 0.00495 (inactive) | inactive | -0.734% (inactive)
c1ccc2c(c1)NC(c1ccncc1)n1c-2nc2ccccc21 (configuration not stated) | 301 | 5% (inactive) | -118% (inactive) | 108 | -1.27 | 1.48 | 0.784 | -2.91% (inactive) | -0.384 (inactive) | -5.4e-05 (inactive) | 0.00501 (inactive) | inactive | -2.42% (inactive)
COCCOC(=O)C1=C(C)NC(SCC(=O)NC(C)(C)C)=C(C#N)C1c1ccco1 (configuration not stated) | 364 | -11.5% (inactive) | -124% (inactive) | 121 | 0.297 | -0.0811 | -0.28 | 7.48% (inactive) | -0.397 (inactive) | -4e-05 (inactive) | 0.00427 (inactive) | inactive; toxic | 27.7% (inactive)
Cc1cc(C)n(C(=O)CSc2nc3ccccc3o2)n1 | 551 | -6.6% (inactive) | -100% (inactive) | 138 | 0.355 | 0.587 | 0.0282 | 19.8% (inactive) | -0.488 (inactive) | -4.3e-05 (inactive) | 0.00455 (inactive) | inactive | 25.1% (inactive)
O=S(=O)(O)c1nc2ccccc2n1Cc1ccc(Cl)cc1Cl | 405 | -4.7% (inactive) | -102% (inactive) | 149 | -0.945 | 0.195 | -1.66 | 20.8% (inactive) | -0.337 (inactive) | -1.5e-05 (inactive) | 0.00557 (inactive) | inactive | 27.2% (inactive)
CC(O)Cn1ccccc1=N (configuration not stated) | 352 | -2% (inactive) | -146% (inactive) | 105 | 0.162 | -0.0061 | 0.0768 | -2.29% (inactive) | -0.293 (inactive) | 7.7e-06 (inactive) | 0.00523 (inactive) | inactive | 21.9% (inactive)
